The target of series [1] is T1, Cannabinoid receptor 1 (Homo sapiens, UniProt P21554). The series can be described thus: Displacement of [3H]-CP55940 from human recombinant cannabinoid CB1 receptor expressed in HEK293 cell membranes incubated for 90 mins. Put shortly: (§1)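 Competition binding against [3H]-CP55940 on human recombinant CB1 or CB2 receptor, with increasing concentrations of test compound. IC50 was obtained by nonlinear regression of the inhibition of radioligand binding. Ki was calculated with the Cheng–Prusoff equation, and only where IC50 was below 10 μM.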
In general terms: Displacement assays read how much labelled ligand stays bound in the presence of the test substance.

In series [2] the target is T1, Cannabinoid receptor 1. The series is described as follows: Displacement of [3H]-CP55940 from human recombinant cannabinoid CB1 receptor expressed in HEK293 cell membranes incubated for 90 mins by Cheng-Prusoff equation analysis. Put shortly: as §1
The target in series [3] is T2, Cannabinoid receptor 2 (Homo sapiens, UniProt P34972). The series is described as follows: Displacement of [3H]-CP55940 from human recombinant cannabinoid CB2 receptor expressed in HEK293 cell membranes incubated for 90 mins. Put shortly:
as §1

The target of series [4] is T2, Cannabinoid receptor 2. The series is described as follows: Displacement of [3H]-CP55940 from human recombinant cannabinoid CB2 receptor expressed in HEK293 cell membranes incubated for 90 mins by Cheng-Prusoff equation analysis. Put shortly:
as §1

Series [5] concerns the target T2, Cannabinoid receptor 2. The series is described as follows: Activity at human recombinant cannabinoid CB2 receptor expressed in CHOK1 cells assessed as induction of cAMP content back to basal condition up to 25 uM pre-incubated for 15 mins before NKH-477 stimulation for 30 mins by chemiluminescent detection based cAMP Hunter assay. The format is functional, cell-based.

Series [6] addresses T2, Cannabinoid receptor 2. The series is described as follows: Noncompetitive antagonist activity at human recombinant cannabinoid CB2 receptor expressed in CHOK1 cells assessed as inhibition of NKH-477-induced cAMP accumulation pre-incubated for 15 mins before NKH-477 stimulation for 30 mins by chemiluminescent detection based cAMP Hunter assay. The format is functional, cell-based.

Series [7] has as its target T2, Cannabinoid receptor 2. The series can be described thus: Noncompetitive antagonist activity at human recombinant cannabinoid CB2 receptor expressed in CHOK1 cells assessed as inhibition of NKH-477-induced cAMP accumulation by measuring parallel shifts of NKH-477 concentration-response curves pre-incubated for 15 mins before NKH-477 stimulation for 30 mins by chemiluminescent detection based cAMP Hunter assay based Schild plot analysis. The format is functional, cell-based. Put shortly: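 Functional cAMP assay under NKH-477 (water-soluble forskolin analog) stimulation. JWH-133 concentration–response curves were run alone and with several concentrations of the antagonist. The concentration ratio was taken as EC50 of JWH-133 with antagonist divided by the concentration giving the same response without it. log(CR–1) was plotted against log antagonist concentration, and the Schild slope came from linear regression.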
A general note: Cyclic AMP is a second messenger, typically raised through Gs and lowered through Gi signalling.

Series [8] can be described thus: Inhibition of calcium channel in human SH-SY5Y cells assessed as blockade of 70 mM potassium-evoked depolarization-induced Ca2+ entry. The format is cell-based.
Series [9] concerns the target Glycogen synthase kinase-3 beta (Homo sapiens, UniProt P49841). The series can be described thus: inhibition of GSK3beta (unknown origin) by LANCE Ultra TR-FRET assay. On the technique in general: Time-resolved FRET reads energy transfer from a long-lived donor to a nearby acceptor.

The source made the active and inactive calls. No cut-off for these calls is given here.

What is called IC50 is the point on the concentration scale where inhibition reaches its midpoint. The Ki is the equilibrium dissociation constant of an inhibitor or competing ligand from its target.

T2 sequence (P34972 whole entry): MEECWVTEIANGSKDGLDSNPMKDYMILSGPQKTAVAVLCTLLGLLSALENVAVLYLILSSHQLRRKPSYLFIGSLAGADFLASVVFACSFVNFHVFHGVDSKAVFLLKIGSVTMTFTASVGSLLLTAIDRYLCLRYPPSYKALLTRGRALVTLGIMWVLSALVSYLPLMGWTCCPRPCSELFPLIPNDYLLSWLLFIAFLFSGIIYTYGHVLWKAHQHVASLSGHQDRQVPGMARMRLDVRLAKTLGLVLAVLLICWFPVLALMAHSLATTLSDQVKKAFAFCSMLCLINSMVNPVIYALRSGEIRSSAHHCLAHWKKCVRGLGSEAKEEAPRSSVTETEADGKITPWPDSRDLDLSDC
T1 sequence (P21554 whole entry): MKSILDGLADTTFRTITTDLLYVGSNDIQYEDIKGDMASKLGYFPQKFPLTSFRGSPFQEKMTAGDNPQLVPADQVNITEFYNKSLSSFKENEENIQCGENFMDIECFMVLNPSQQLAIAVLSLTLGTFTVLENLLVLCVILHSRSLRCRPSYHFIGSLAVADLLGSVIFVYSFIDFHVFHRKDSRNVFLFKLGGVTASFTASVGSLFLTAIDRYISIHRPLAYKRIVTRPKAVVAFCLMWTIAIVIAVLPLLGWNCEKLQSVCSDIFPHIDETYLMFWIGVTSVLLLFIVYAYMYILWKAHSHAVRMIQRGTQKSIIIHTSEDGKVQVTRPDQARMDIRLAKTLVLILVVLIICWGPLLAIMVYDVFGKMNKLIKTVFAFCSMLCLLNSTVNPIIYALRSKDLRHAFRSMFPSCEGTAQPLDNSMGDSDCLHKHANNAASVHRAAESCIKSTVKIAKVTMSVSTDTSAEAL
Sequence of Glycogen synthase kinase-3 beta (P49841 whole entry): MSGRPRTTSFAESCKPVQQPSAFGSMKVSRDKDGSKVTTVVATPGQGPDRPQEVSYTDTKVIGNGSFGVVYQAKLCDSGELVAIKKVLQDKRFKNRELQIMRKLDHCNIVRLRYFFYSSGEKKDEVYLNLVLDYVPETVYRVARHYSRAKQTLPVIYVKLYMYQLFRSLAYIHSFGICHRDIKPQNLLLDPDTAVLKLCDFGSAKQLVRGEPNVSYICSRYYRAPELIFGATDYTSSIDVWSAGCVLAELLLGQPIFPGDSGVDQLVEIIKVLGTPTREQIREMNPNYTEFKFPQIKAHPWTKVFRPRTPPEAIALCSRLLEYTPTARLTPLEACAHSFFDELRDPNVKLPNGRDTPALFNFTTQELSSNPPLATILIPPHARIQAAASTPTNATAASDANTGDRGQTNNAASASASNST

Turning to `CCCCCCCN1C(=O)C2C3c4ccccc4C(c4ccccc43)C2C1=O` (configuration not stated), the figures for the IC50 at Cannabinoid receptor 1 [1] and at Cannabinoid receptor 2 [3] were 9.35 µM and 7.94 µM, respectively. The Ki on Cannabinoid receptor 1 [2] was found to be 3.77 µM; at Cannabinoid receptor 2 [4], 2.01 µM.
Taken in the same sequence, the figures for `O=C1NC(=O)C2C3c4ccccc4C(c4ccccc43)C12` (configuration not stated) were over 10 µM, over 10 µM, over 10 µM and over 10 µM.
On the same counts, the results for `CCCCCCCN1C(=O)C2C3c4ccccc4C(C)(c4ccccc43)C2C1=O` (configuration not stated) are over 10 µM, 3.86 µM, over 10 µM and 0.98 µM.
With `CCCCCCCCN1C(=O)C2C3c4ccccc4C(c4ccccc43)C2C1=O` (configuration not stated), the IC50 is over 10 µM on Cannabinoid receptor 1 [1] and 8.74 µM on Cannabinoid receptor 2 [3]. Moreover, the inhibitory constant (Ki) was over 10 µM at Cannabinoid receptor 1 [2] and 2.22 µM at Cannabinoid receptor 2 [4].
For the compound `CCCCCCCOCC12c3ccccc3C(c3ccccc31)C1C(=O)N(CCCCCCC)C(=O)C12` (configuration not stated), the IC50 at Cannabinoid receptor 1 [1] and at Cannabinoid receptor 2 [3] was over 10 µM each time. For the same compound, the Ki on Cannabinoid receptor 1 [2] and on Cannabinoid receptor 2 [4] was over 10 µM each time.
`CCCCCCCNCC12c3ccccc3C(c3ccccc31)C1C(=O)N(CCCCCCC)C(=O)C12` (configuration not stated): the IC50 at Cannabinoid receptor 1 [1] and on Cannabinoid receptor 2 [3] was over 10 µM throughout. The Ki on Cannabinoid receptor 1 [2] and on Cannabinoid receptor 2 [4] was over 10 µM throughout.
`CCCCCCCN1C(=O)C2C3c4ccccc4C(c4cc(Cl)ccc43)C2C1=O` (configuration not stated): the figures for the IC50 on Cannabinoid receptor 1 [1] and on Cannabinoid receptor 2 [3] were over 10 µM and 6.85 µM, respectively. Further, the Ki was over 10 µM on Cannabinoid receptor 1 [2] and 1.74 µM on Cannabinoid receptor 2 [4].
On to `CCCCCCCNCC12c3ccccc3C(c3ccccc31)C1C(=O)NC(=O)C12` (configuration not stated), for which the figures for the IC50 at Cannabinoid receptor 1 [1] and on Cannabinoid receptor 2 [3] were over 10 µM and 3.93 µM, respectively. Besides, the Ki on Cannabinoid receptor 1 [2] was over 10 µM; on Cannabinoid receptor 2 [4], 1.01 µM.
With `CCCCCCN1C(=O)C2C3c4ccccc4C(c4ccccc43)C2C1=O` (configuration not stated), the IC50 was over 10 µM at Cannabinoid receptor 1 [1] and 8.14 µM at Cannabinoid receptor 2 [3]. The Ki is over 10 µM at Cannabinoid receptor 1 [2] and 2.06 µM on Cannabinoid receptor 2 [4]. Moreover, the outcome at Cannabinoid receptor 2 [5] was inactive.
On to `CCCCCCCN1C(=O)C2C3c4ccccc4C(Br)(c4ccccc43)C2C1=O` (configuration not stated), for which the IC50 on Cannabinoid receptor 1 [1] and on Cannabinoid receptor 2 [3] was over 10 µM each time. The Ki on Cannabinoid receptor 1 [2] and on Cannabinoid receptor 2 [4] was over 10 µM each time.
Take `CCCCCCN1C(=O)C2C3c4ccccc4C(C)(c4ccccc43)C2C1=O` (configuration not stated): the figures for the IC50 on Cannabinoid receptor 1 [1] and at Cannabinoid receptor 2 [3] were over 10 µM and 3.93 µM, respectively. For the same compound, the Ki at Cannabinoid receptor 1 [2] was over 10 µM; at Cannabinoid receptor 2 [4] it was 1.01 µM.
For the compound `CCCCCCCN1C(=O)C2C3c4ccccc4C(Cl)(c4ccccc43)C2C1=O` (configuration not stated), the IC50 was over 10 µM at Cannabinoid receptor 1 [1] and 9.88 µM at Cannabinoid receptor 2 [3]. For the same compound, the Ki on Cannabinoid receptor 1 [2] was over 10 µM; on Cannabinoid receptor 2 [4] it was 2.51 µM.
Take `CCCCCCCOCC12c3ccccc3C(c3ccccc31)C1C(=O)NC(=O)C12` (configuration not stated): the figures for the IC50 on Cannabinoid receptor 1 [1] and on Cannabinoid receptor 2 [3] were over 10 µM and 0.9 µM, respectively. Besides, the Ki was over 10 µM on Cannabinoid receptor 1 [2] and 0.23 µM on Cannabinoid receptor 2 [4]. The result on Cannabinoid receptor 2 [6] and at Cannabinoid receptor 2 [7] was Active. Further, the “inhibition (INH)” value in series [8] and in [9] was “Not Active” throughout.

The record behind these values is ChEMBL document CHEMBL4339223, “Polycyclic Maleimide-based Scaffold as New Privileged Structure for Navigating the Cannabinoid System Opportunities” (ACS Med Chem Lett, 2019).
